Assay outcomes: PubChem BioAssay, The Scripps Research Institute Molecular Screening Center
PLCb3 inh = blocks human PLC-beta3 enzyme activity; Q01970; Purified PLC-beta3, fluorogenic substrate, fluorescence; inhibition, % at 12.2 µM; hit rate 0.18% among 370,000;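 note: 0% = median of compound wells on plate and 100% = full blocker control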
ADAM10 inh = inhibitors of human ADAM10; O14672; recombinant ADAM10, EDANS/DABCYL FRET peptide cleavage, 3 h; inhibition, % at 7 µM; hit rate 0.62% among 370,000;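 active = inhibition above a per-campaign cutoff equal to the mean of compounds falling between control-based bounds plus 3 SD, cut at about 20% in these data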;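 note: 0% = DMSO wells while the 100% control is not disclosed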
Target sequence (O14672 214-748 limits assumed): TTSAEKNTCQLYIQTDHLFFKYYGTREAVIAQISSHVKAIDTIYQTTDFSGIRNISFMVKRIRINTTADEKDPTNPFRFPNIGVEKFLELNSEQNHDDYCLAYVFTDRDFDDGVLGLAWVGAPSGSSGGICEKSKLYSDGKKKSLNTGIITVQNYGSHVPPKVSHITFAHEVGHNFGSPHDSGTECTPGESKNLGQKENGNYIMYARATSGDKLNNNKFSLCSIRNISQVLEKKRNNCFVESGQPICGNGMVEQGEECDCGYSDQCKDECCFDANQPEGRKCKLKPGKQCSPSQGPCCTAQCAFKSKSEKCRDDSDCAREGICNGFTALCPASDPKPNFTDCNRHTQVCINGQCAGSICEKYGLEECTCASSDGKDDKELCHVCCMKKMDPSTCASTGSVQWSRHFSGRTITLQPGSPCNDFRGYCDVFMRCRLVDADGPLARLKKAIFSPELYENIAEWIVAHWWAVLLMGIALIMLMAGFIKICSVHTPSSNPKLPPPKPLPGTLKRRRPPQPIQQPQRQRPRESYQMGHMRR
DDE Tn6 FP inh = disrupts Tn6 cyclic peptide binding to fibrin D-Dimer-E complex | inhibition, % at 8.3 µM | AID 720509 | Fibrin DD(E) TRITC-Tn6 fluorescence polarization displacement | P02675 | hit rate 0.21% among 370,000;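 active = inhibition above a per-campaign cutoff: mean of compounds within control limits plus 3 SD, cut at about 15% in these data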;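 note: 0% = median of all compound wells on the plate and 100% = blocking peptide control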
ADAM17 inh = inhibits human ADAM17; P78536; recombinant ADAM17, EDANS/DABCYL FRET peptide cleavage; inhibition, % at 6.95 µM; hit rate 0.83% among 370,000; AID 720648;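 active = inhibition above the mean of compounds lying between control limits plus 3 SD, set per campaign, cut at about 8.5% in these data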;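 note: 0% = DMSO-only wells as the low control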
DDE Tn7 FP inh = DD(E)-Tn7 binding inhibition, primary FP screen | FP displacement of FITC-Tn7 peptide from fibrin DD(E); 0% = median of compound wells per plate | inhibition, % at 8.3 µM | hit rate 0.13% among 370,000 | P02675;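 active = inhibition above the mean of compounds falling within the control limits plus 3 SD of them, cut at about 14% in these data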;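 note: 0% = plate median of compound wells and 100% = 10 µM Aha-Tn7 peptide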
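system = human fibrin DD(E) protein | quantity = DD(E) 2 µM final | medium = Tris/NaCl/CaCl2 buffer, pH 7.8 | also added = labelled Tn7 tracer, 0.1 µM | compound dosing = single point at 8.3 µM | timing = compound with protein 10 min, then 3 h after probe, room temperature | signal = FP measurement | benchmarks = Aha-Tn7 high control | repeats = one replicate per compound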
PLC-gamma1 inh = blocks human PLC-gamma1 enzyme activity | AID 720700 | inhibition, % at 12.2 µM | P19174 | hit rate 0.84% among 370,000 | purified PLC-gamma1, fluorogenic substrate, fluorescence; in the data active = inhibition above about 9.5%
ADAM10 counter = ADAM10 inhibition, counter-screen for ADAM17 exosite hits; shares compounds with ADAM17 inh; hit rate 47% among 2,900; inhibition, % at 6.95 µM; AID 743256; recombinant ADAM10, EDANS/DABCYL FRET peptide cleavage, 3 h;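 active = mean inhibition over the triplicate runs exceeds the activity threshold set in the earlier primary screen, cut at about 20% in these data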;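 note: 0% = DMSO wells and 100% = marimastat wells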
ADAM17 confirm = confirmation of inhibitors of human ADAM17. shares compounds with ADAM17 inh. recombinant ADAM17, EDANS/DABCYL QFRET peptide cleavage. inhibition, % at 6.95 µM. hit rate 65% among 2,900. AID 743257;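 active = mean inhibition across replicates above the hit cutoff set in the primary screen, cut at about 8.5% in these data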;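 note: 0% = DMSO wells and 100% = marimastat wells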
PLCg1 ctr = inhibits human PLC-gamma1 in PLC-beta3 counter-screen; shares compounds with PLC-gamma1 inh; purified PLC-gamma1, fluorogenic substrate, fluorescence; inhibition, % at 12.3 µM; hit rate 3.1% among 3,300; in the data active = inhibition above about 9.5%
PLCb3 confirm = confirmation of human PLC-beta3 inhibitors. shares compounds with PLC-gamma1 inh. purified PLC-beta3, fluorogenic substrate fluorescence. inhibition, % at 12.3 µM. hit rate 1% among 3,300. AID 743261
Active calls of the source: *; · = not tested or not shown. This is a sample that favours compounds with a hit; in the whole collection about 2.3% have one here. Cut-off read from the data, not from the text of the source, unless noted: active = inhibition above about 11%; inactive = the rest.

SMILES	PLCb3 inh	ADAM10 inh	DDE Tn6 FP inh	ADAM17 inh	DDE Tn7 FP inh	PLC-gamma1 inh	ADAM10 counter	ADAM17 confirm	PLCg1 ctr	PLCb3 confirm
O=c1[nH]n(-c2ccccc2Cl)c(=O)c2ccccc12	-3.6	-5.9	-0.6	10.5*	1.6	13.9*	9.9	10.4*	-10.4	-6.7
CC(=O)OCc1ccc(C2=CC(=O)CC(C)(C)C2=O)cc1	3.2	-14.6	-3.1	-3.8	2.6	1.2	·	·	·	·
Cc1ccc2c(c1)C(CS(=O)(=O)NCc1ccccc1)NC2 (centres undefined)	-11.8	-8.1	1.4	-4.8	-3.2	-8.7	·	·	·	·
Oc1ccccc1C=Nn1c(-c2ccccc2F)n[nH]c1=S	-8.6	1.6	3.5	-2.8	0.0	-6.9	·	·	·	·
CC[C@H](CCCCCC#N)CCC(=O)N(c1ccccc1)c1ccccc1	1.6	4.7	0.4	4.2	2.7	-1.3	·	·	·	·
C=C(C)Cn1c(SCC(=O)NN=Cc2c(O)ccc3ccccc23)nnc1-c1ccc(Br)cc1	-8.7	-11.9	-4.7	-4.9	-1.5	-4.5	·	·	·	·
Cc1ccc(N(CC(=O)NCc2cccnc2)S(C)(=O)=O)cc1C	4.5	13.2	-3.1	10.1*	-3.0	11.8*	0.3	0.7	-2.7	1.0
O=C(NCCCc1ccccc1)OC1CCC12CCC(c1ccccc1)CC2 (centres undefined)	-1.1	-10.5	-7.6	-0.3	-0.8	-0.2	·	·	·	·
O=S(=O)(Cc1ccc(Cl)cc1)C1CCCCC1O (centres undefined)	4.5	6.9	10.5	10.5*	-2.9	11.2*	-10.9	-3.1	-4.3	-0.7
COc1cccc(N2CCN(CC(=O)N(C)Cc3ccccc3Cl)CC2)c1	-2.1	-7.0	1.6	0.3	-4.5	-1.4	·	·	·	·
CC(C)(C)c1ccc(-c2nnc3n2N=C(c2ccc(Cl)cc2)CS3)cc1	-1.1	-4.0	0.5	-2.3	-5.2	0.4	·	·	·	·
Cc1ccc(CN(C)C(=O)CN2C(=O)NC(c3ccccc3)(c3ccccc3)C2=O)c(C)c1	-0.9	8.4	-1.6	9.1*	-2.3	10.8*	30.8*	13.4*	2.9	-5.3
CN1C/C(=C/c2ccccc2)N2C(=O)C[C@@H](c3ccccc3)N=C12	-7.6	-4.1	-5.9	-3.0	0.5	-10.0	·	·	·	·
OC(c1ccc(Cl)c(F)c1)c1ncc(-c2ccc(Oc3ccccc3)cc2)[nH]1 (centres undefined)	-13.7	10.5	0.4	4.4	3.0	-6.1	·	·	·	·
COc1ccc(-c2nn(-c3ccccc3)cc2C2CC(c3cccs3)=NN2C(=O)CCC(=O)O)cc1 (centres undefined)	-2.9	-17.9	2.6	-10.0	5.4	1.7	·	·	·	·
O=C(c1cccc(NS(=O)(=O)c2ccc(F)c(F)c2)c1)N1CCCCC1	-1.0	-3.1	0.9	-1.8	5.6	-0.7	·	·	·	·
CCC(=O)Nc1nnc(C)s1	6.0	6.0	3.3	11.7*	0.2	10.2*	-1.1	6.4	-3.4	-0.1
COc1ccc(CNC(=O)C2(CC3CC(c4ccccc4)=NO3)CCN(C(=O)C3(C)CC3)CC2)cc1 (centres undefined)	7.2	6.5	2.2	8.7*	-9.1	10.8*	0.7	5.3	-2.4	2.0
Cc1ccc2c(c1)C1CS(=O)(=O)N(CCc3ccccc3)C(=O)N1C2 (centres undefined)	2.5	-1.9	-2.7	-2.8	-2.7	8.1	·	·	·	·
CC(Oc1ccc(Cl)cc1Cl)C(=O)Nc1ccc(O)cc1 (centres undefined)	5.4	5.5	-2.5	8.8*	-3.8	15.9*	5.0	6.1	-8.1	-5.8
Cc1cc2occ(CC(=O)NCc3cccs3)c2cc1C(C)C	-6.0	15.3	2.2	-1.9	-0.6	3.1	·	·	·	·
COCCNC(=S)N1C[C@H]2CON(C)[C@H]2C[C@H]1c1ccccc1Br	5.5	-2.2	-2.6	9.4*	-0.1	9.7*	-9.9	-1.6	-2.5	0.6
O=[N+]([O-])c1cccc(-c2c(-c3ccccc3)ncc3ccc(F)cc23)c1	11.3*	4.5	5.9	10.7*	-8.7	5.9	6.4	5.2	-2.0	-2.3
CCn1c(CNC(=O)COc2ccc(C(C)C)cc2)nnc1SCC(=O)Nc1cc(F)ccc1C	8.0	12.5	-0.2	11.7*	-5.9	10.3*	0.8	3.9	-1.3	-1.8
CN(C)S(=O)(=O)c1ccc(NC(=O)COC(=O)CC2CC3CCC2C3)cc1 (centres undefined)	3.3	13.5	3.3	8.6*	-5.2	9.8*	20.1*	13.5*	-7.2	-3.2
SMILES	PLCb3 inh	ADAM10 inh	DDE Tn6 FP inh	ADAM17 inh	DDE Tn7 FP inh	PLC-gamma1 inh	ADAM10 counter	ADAM17 confirm	PLCg1 ctr	PLCb3 confirm
O=C(N/N=C/c1cccnc1)c1ccc([N+](=O)[O-])cc1	4.9	13.9	-3.7	8.9*	-6.8	15.6*	11.7	9.0*	-2.0	2.0
C=CCN1C(=O)[C@@H](CC(=O)N2CCOCC2)[C@]2(C(=O)OC)CCCCC=C12	-2.4	1.0	-6.2	0.8	-3.2	2.5	·	·	·	·
Cc1ccc(S(=O)(=O)Nc2cc(=O)[nH]c(SCC(=O)Nc3cccc(C(F)(F)F)c3)n2)cc1	-1.0	3.8	-8.7	-0.8	-2.5	7.3	·	·	·	·
Cc1ccc(C)c(S(=O)(=O)Nc2ccc(C(=O)NCCCN(C)C)cc2)c1	-6.2	-12.1	-0.7	-5.0	2.7	2.0	·	·	·	·
O=C1NC[C@H](Cc2ccc(O)cc2)N(C[C@@H]2CCCN2C[C@H](Cc2ccc(O)cc2)N2C[C@H](Cc3ccccc3)N(CCc3ccccc3)C(=O)C2=O)C1=O	12.4*	8.4	3.0	10.2*	1.4	5.3	-3.8	2.3	-0.2	-0.8
O=C(CCN1C(=O)/C(=C/c2ccco2)SC1=S)Nc1ccc(O)cc1C(=O)O	-49.2	-14.3	-11.2	-15.4	1.3	7.2	·	·	·	·
CC(Oc1ccc(Cl)cc1Cl)C(=O)Nc1cccc(O)c1 (centres undefined)	-1.6	-5.4	0.1	-1.1	1.0	-3.4	·	·	·	·
O=C1CCC[C@H]2C[C@H](NCc3cccs3)CC[C@]23CCCN13	1.8	1.9	3.0	-0.3	2.2	2.0	·	·	·	·
